Hits are enriched below; roughly 3.9% of the tested compounds scored in any of these assays.
CHRM1 PAM – human M1 muscarinic receptor positive allosteric modulators, primary screen, CHO-K1 cells, Fluo-8 calcium fluorescence, 1536-well; CHO-K1 hM1, ACh EC20; 0% = ACh EC20, 100% = maximal ACh; AID 588819, 2011; Muscarinic acetylcholine receptor M1 (Homo sapiens), P11229; activation, % at 3 µM; 0.088% of 360,000 active; in the data active = activation above about 19%, passing the limit was not always enough
M1 antag – human M1 muscarinic receptor antagonists, primary screen, CHO-K1 cells, Fluo-8 calcium fluorescence, 1536-well; CHO-K1 hM1, ACh EC80 antagonist; Muscarinic acetylcholine receptor M1 (Homo sapiens), P11229; 1.3% of 360,000 active; inhibition, % at 3 µM;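 active = percent inhibition above its own plate's cutoff, namely the mean of that plate's compound wells plus 3 SD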;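 also: peak over basal fluorescence ratio during 140 s after agonist addition; 0% = ACh EC80 plus DMSO and 100% = DMSO alone without agonist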
M1 ag – human M1 muscarinic receptor agonists, primary screen, Fluo-8 calcium fluorescence, CHO-K1 cells, HTS. CHO-K1 hM1, agonist mode; 0% DMSO, 100% acetylcholine EC100. activation, % at 3 µM. 0.33% of 360,000 active. AID 588814, 2011;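 active = activation above the run's mean compound activation plus 3 SD, cut at about 16% in these data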;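 also: peak over basal fluorescence ratio within a 140 s kinetic read after compound addition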
TAAR1 antag – human TAAR1 antagonists, primary screen, Fluo-8 calcium fluorescence, CHO RD-HGA16 cells. antagonist. inhibition, % at 3 µM. 1.5% of 360,000 active;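 active = inhibition above a per-plate cutoff, the mean inhibition of test compounds on that plate plus 3 SD, cut at about 49% in these data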;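 also: 0% = DMSO plus EC80 beta-PEA response and 100% = DMSO alone without agonist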
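Material: CHO RD-HGA16 cells bearing hTAAR1; compound dosing: one-point dosing, 3 µM nominal final; schedule: dye loading 75 min at 37 °C, then 30 min room temperature; measured by: calcium fluorescence with Fluo-8; control set: vehicle and agonist controls; replication: n of 1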
HTR2A ag – mouse Htr2a agonists via beta-arrestin recruitment, primary screen, cell-based, luminescence | 5-hydroxytryptamine receptor 2A (Mus musculus), P35363 | CHO-K1 mHTR2A beta-arrestin complementation; percent of 30 µM serotonin response | activation, % at 7.6 µM | 0.66% of 360,000 active | AID 624169, 2012;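 active = activation above a run cutoff, the mean activation of all tested compounds plus 3 SD, cut at about 14% in these data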;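 also: 0% = plate median of compound wells and 100% = 30 µM serotonin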
TAAR1 agonist – human TAAR1 agonists, primary screen, Fluo-8 calcium fluorescence, CHO RD-HGA16 cells. Trace amine-associated receptor 1 (Homo sapiens), Q96RJ0. vehicle wells 0%, saturating PEA agonist 100%. activation, % at 3 µM. 0.99% of 360,000 active;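 active = activation above the mean activation of all test compounds in the run plus 3 SD, cut at about 38% in these data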
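Assay system: CHO-derived RD-HGA16 cells with stable Gα16 and human TAAR1; timing: 17-24 h seeding, 75 min 37 °C dye, 30 min RT; read-out: % activation from peak over basal fluorescence ratio, DMSO-to-PEA scaled; measured by: kinetic Fluo-8 calcium fluorescence; benchmarks: low control DMSO, high control PEA (EC100); doses: 3 µM single concentration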
MOR ag counter – OPRM1 agonists via beta-arrestin recruitment, confirmation, counter-screen for mouse HTR2A agonist project, cell-based, luminescence, single concentration; shares compounds with HTR2A ag; U2OS OPRM1 beta-arrestin PathHunter; DMSO 0%, DAMGO 9.3 µM 100%; activation, % at 9.3 µM; 5.3% of 2,300 active;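 active = mean activation above the mean of DMSO-only wells plus 3 SD, cut at about 0.5% in these data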
Target sequence (P35372 whole entry, looked up): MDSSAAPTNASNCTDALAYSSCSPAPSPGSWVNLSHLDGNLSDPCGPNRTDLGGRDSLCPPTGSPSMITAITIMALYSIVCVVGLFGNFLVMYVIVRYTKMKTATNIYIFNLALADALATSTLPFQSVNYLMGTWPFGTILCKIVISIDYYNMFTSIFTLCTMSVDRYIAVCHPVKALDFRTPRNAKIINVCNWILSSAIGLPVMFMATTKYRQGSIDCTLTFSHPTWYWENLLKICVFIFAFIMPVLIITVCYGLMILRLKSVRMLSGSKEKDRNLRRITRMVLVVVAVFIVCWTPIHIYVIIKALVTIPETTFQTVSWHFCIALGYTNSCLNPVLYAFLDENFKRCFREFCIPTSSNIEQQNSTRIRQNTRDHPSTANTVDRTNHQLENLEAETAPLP
m5-HT2A ag conf – mouse HTR2A agonists, beta-arrestin recruitment, confirmation, cell-based, luminescence, CHO-K1 PathHunter, triplicate; shares compounds with HTR2A ag; DMSO 0%, 30 µM serotonin 100%; activation, % at 7.6 µM; 19% of 2,300 active; AID 624381, 2012;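 active = mean activation across triplicates above the hit threshold derived in the original primary screen, cut at about 15% in these data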
Active calls of the source: *; x = no result given.

SMILES | CHRM1 PAM | M1 antag | M1 ag | TAAR1 antag | HTR2A ag | TAAR1 agonist | MOR ag counter | m5-HT2A ag conf
CC1CCCC(NC(=O)CCC(=O)N2CCOc3ccccc32)C1C (stereo unspecified) | 7.7 | -5.0 | -3.6 | -7.0 | -5.5 | 3.2 | x | x
CN(C(=O)c1ccccc1Cl)c1ccccc1C(=O)NCc1ccccc1 | 5.6 | -9.4 | -0.8 | 24.9 | 35.3* | 2.9 | -0.8 | -2.6
CC(C)(C)C(=O)c1c(N)[nH]c(C(=O)c2ccccc2)c1-c1ccc(Cl)cc1Cl | x | x | x | -14.9 | 15.9* | 0.2 | -0.3 | -0.7
O=C(Nc1ccc(S(=O)(=O)N2CCCCCC2)cc1)c1ccco1 | 6.9 | -2.3 | -3.3 | -13.1 | 14.6* | 7.4 | -0.6 | -2.3
CCN(CC(=O)Nc1ccc2c(c1)OCCO2)C(=O)CC(NC(C)=O)c1ccccc1 (stereo unspecified) | 4.9 | -1.1 | -1.9 | -7.8 | 17.6* | -0.3 | -0.7 | -3.0
Fc1ccc(Nc2nc(NCc3ccccc3)nc3ccsc23)cc1 | -8.4 | 4.5 | 0.9 | 19.9 | -4.5 | 10.8 | x | x
O=C(/C=N/O)Nc1ccc2sc3ccccc3c2c1 | 17.4 | -8.6 | -2.0 | -27.5 | 1.3 | -0.7 | x | x
CC1CC(C)CN(CCCNC(=O)CN2C(=O)COc3ccc(S(=O)(=O)N4CCOCC4)cc32)C1 (stereo unspecified) | 1.3 | -1.2 | -5.7 | 12.7 | -2.9 | 2.1 | x | x
Cc1ccc2nc3c(c(C(=O)OCC(=O)NC4CCS(=O)(=O)C4)c2c1)CCCC3 (stereo unspecified) | -2.2 | 4.8 | -6.6 | -2.8 | 2.5 | 9.9 | x | x
Cc1cccn2c(CN(C)CCC3CCCCO3)c(C(=O)N3CCCCC3)nc12 (stereo unspecified) | -1.6 | -5.5 | -6.4 | 1.2 | 4.5 | 5.8 | x | x
CCCCCCSc1ccc([C@H]2N[C@@](C)(C(=O)OC)[C@H]3C(=O)N(CC)C(=O)[C@@H]23)cc1 | 1.2 | 0.2 | -5.8 | 9.4 | 0.8 | 3.5 | x | x
C[C@H](CO)N1C[C@H](C)[C@@H](CN(C)S(=O)(=O)c2ccccc2)OCCCC[C@H](C)Oc2ccc(NC(=O)CCC(F)(F)F)cc2C1=O | 8.2 | -9.9 | 4.8 | -11.1 | 7.3 | 1.3 | x | x
CCOC(=O)N1CCN(C/C(C)=C/c2ccccc2)CC1 | 1.6 | -8.8 | -1.2 | 3.2 | 17.9* | 8.7 | -0.7 | 56.8*
O=C(CSc1nc2c(cnn2-c2ccc(F)cc2)c(=O)[nH]1)N1CCCCC1 | 10.3 | -16.8 | 3.3 | 20.0 | 15.2* | 3.6 | -0.6 | -3.0
Cn1cccc1C(=O)Nc1ccc(N2CCOCC2)cc1 | 12.7 | -7.0 | -0.7 | 12.9 | 14.7* | 3.5 | 0.0 | 1.8
O=C(NNc1ccccc1C(F)(F)F)c1sccc1Br | 0.4 | 4.4 | 0.7 | -13.0 | -1.7 | 8.4 | x | x
Cc1onc(-c2ccccc2Cl)c1C(=O)Nc1cccc(S(=O)(=O)N2CCOCC2)c1 | -4.2 | 3.8 | -0.6 | 10.9 | -4.2 | 2.2 | x | x
CCCCC(=O)NC(N1CCCCC1)C(Cl)(Cl)Cl (stereo unspecified) | 8.3 | -43.4 | -0.5 | -2.2 | -4.1 | 10.0 | x | x
